# Publication PMC3000598 (Phytochemistry letters, 2008)
# pIC50: −log10 of the molar value.
# Experiments:
# 5-LOX = settings: cellular as well as cell-free assays; ref Albert et al. (2002); cited from earlier work
# COX-1 = settings: cellular as well as cell-free assays; ref Albert et al. (2002); cited from earlier work
# [1] = tested on: 5-LOX catalyzed LTB4 formation; experiment: In vitro assay for leukotriene; assay type: cell-based; settings: Homo sapiens, Leukocyte, 10 min, read-out: IC50 5-LOX mediated LTB4 formation
# Procedure, shortened: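 Human venous-blood polymorphonuclear leukocytes isolated by sedimentation rate and lysis tolerance; viability checked by 0.4% trypan blue. Cells (4500 cells/mL) were incubated with the ethanol-dissolved test compound, CaCl2, A23187 and arachidonic acid for 10 min at 37 °C with shaking. The reaction was stopped with 10% HCO2H, and LTB4 was measured by competitive EIA.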
pIC50 [1],SMILES,5-LOX inhibition (5-LOX),COX-1 inhibition (COX-1)
,CC(C)=CCC[C@]1(C)[C@@H](CC=C(C)C)C[C@@]2(CC=C(C)C)C(=O)[C@]1(C(=O)C(C)C)C(=O)C(CC=C(C)C)=C2O [hyperforin],dual COX-1/5-LOX inhibitor,dual COX-1/5-LOX inhibitor
5.30,CC(c1cc2ccccc2s1)N(O)C(N)=O (stereo not drawn) [Zileuton],,
